Common to all, as to assay type: functional
Test [1] concerns KB. Kind of test: Anticancer activity against human KB cells after 3 days by SRB assay. The note with it: 72 h, read-out: ED50 (the source's name). The essentials:
(§1)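 Cells seeded at 1500–7500 per well, compounds added from DMSO-diluted stock, grown 3 days in RPMI-1640 with 25mM HEPES, 0.25% sodium bicarbonate, 10% FBS and kanamycin. Attached cells fixed in cold 50% TCA, stained with 0.4% sulforhodamine B, absorbance read at 562 nm after dye solubilization. ED50 is the 50% growth-reduction concentration, averaged from at least three independent determinations.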
(In general: The SRB assay estimates cell density from bound dye.)

Test [2] in a line: Anticancer activity against human KBVIN cells after 3 days by SRB assay. The following applies: 72 h, read-out: ED50 (the source's name). The procedure, abridged:
as §1

Test [3] can be described thus: Selectivity ratio of ED50 for human KB cells to ED50 for human KBVIN cells. The procedure, abridged:
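Ratio of KB ED50 to KB-VIN ED50. Both values come from a 3-day sulforhodamine B assay with absorbance read at 562 nm. Cells were seeded at 1500–7500 per well and dosed from DMSO-diluted stock. Each ED50 is the mean of at least three independent determinations.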

Bounds are passed on as bounds.

On to `CCC1=C(O)c2c(oc(-c3cccc(OC)c3)cc2=O)C(CC)(CC)C1=O`, for which the values for the EC50 in test [1] and in test [2] were 13.3 µM and 1.22 µM, respectively. Besides, the “Ratio ED50” value in test [3] came out at 11.
Take `CCC1=C(O)c2c(oc(-c3ccc(OC)cc3)cc2=O)C(CC)(CC)C1=O`: the EC50 turned out to be 17.7 µM in test [1] and 0.68 µM in test [2]. The “Ratio ED50” value in test [3] stood at 26.
The like results for `CCC1=C(O)c2c(oc(-c3ccc(OC)c(OC)c3OC)cc2=O)C(CC)(CC)C1=O` were, in that order, 9.4 µM, 1.57 µM and 6.
With `CCC1=C(O)c2c(oc(-c3cc(C)ccc3C)cc2=O)C(CC)(CC)C1=O`, the results for the EC50 in test [1] and in test [2] were 14.5 µM and 3.41 µM, respectively. In test [3], the “Ratio ED50” value was determined as 4.
The like results for `CCC1=C(O)c2c(oc(-c3ccc(OC)c(F)c3)cc2=O)C(CC)(CC)C1=O` were, in that order, 26.7 µM, 0.1 µM and 250.
On to `CCC1=C(O)c2c(oc(-c3ccc(C(F)(F)F)cc3)cc2=O)C(CC)(CC)C1=O`, for which the figures for the EC50 in test [1] and in test [2] were 35.7 µM and 10.3 µM, respectively. In addition, the “Ratio ED50” value in test [3] was determined as 3.5.
For `CCC1=C(O)c2c(oc(-c3ccc(C)c(F)c3)cc2=O)C(CC)(CC)C1=O`, the results for the EC50 in test [1] and in test [2] were 28.1 µM and 2.95 µM, respectively. Also, the “Ratio ED50” value in test [3] stood at 10.
For the molecule `CCC1=C(O)c2c(oc(-c3ccc(SC)cc3)cc2=O)C(CC)(CC)C1=O`, the results for the EC50 in test [1] and in test [2] were greater than 52.1 µM and 1.38 µM, respectively. Moreover, in test [3], the “Ratio ED50” value is greater than 38.
The like results for `CCC1=C(O)c2c(oc(-c3ccc(OC)c(C)c3)cc2=O)C(CC)(CC)C1=O` were, in that order, 28.5 µM, 0.1 µM and 273.
For `CCCc1ccc(-c2cc(=O)c3c(o2)C(CC)(CC)C(=O)C(CC)=C3O)cc1` the same measures were greater than 53 µM, 12.2 µM and greater than 4.
For `CCC1=C(O)c2c(oc(-c3ccccc3OC)cc2=O)C(CC)(CC)C1=O` the same measures were 40.8 µM, 3.26 µM and 13.
As to `CCC1=C(O)c2c(oc(-c3cccc(C(F)(F)F)c3)cc2=O)C(CC)(CC)C1=O`, the EC50 in test [1] was 35.7 µM; in test [2], 5.42 µM. Also, the “Ratio ED50” value in test [3] was found to be 6.6.
With `CCC1=C(O)c2c(oc(-c3ccc(O)c(O)c3)cc2=O)C(CC)(CC)C1=O`, the results for the EC50 in test [1] and in test [2] were 10 µM and 5.41 µM, respectively. Also, in test [3], the “Ratio ED50” value was found to be 2.
Regarding `CCC1=C(O)c2c(oc(-c3cc(C)cc(C)c3)cc2=O)C(CC)(CC)C1=O`, the EC50 in test [1] is 45.5 µM; in test [2] it was 0.45 µM. Moreover, the “Ratio ED50” value in test [3] stood at 100.
With `CCC1=C(O)c2c(oc(-c3cccc(C)c3)cc2=O)C(CC)(CC)C1=O`, the EC50 in test [1] came to 49.7 µM; in test [2], 3.69 µM. Moreover, the “Ratio ED50” value in test [3] came out at 14.
The like results for `CCC1=C(O)c2c(oc(-c3cc(OC)cc(OC)c3)cc2=O)C(CC)(CC)C1=O` were, in that order, 45.2 µM, 3.27 µM and 14.
The like results for `CCC1=C(O)c2c(oc(-c3ccc(OC)c(OC)c3)cc2=O)C(CC)(CC)C1=O` were, in that order, 14.7 µM, 1 µM and 15.
For the molecule `CCC1=C(O)c2c(oc(-c3ccc(F)cc3)cc2=O)C(CC)(CC)C1=O`, the figures for the EC50 in test [1] and in test [2] were 33 µM and 1.85 µM, respectively. In addition, in test [3], the “Ratio ED50” value turned out to be 18.
On to `CCC1=C(O)c2c(oc(-c3cccc(OC(F)(F)F)c3)cc2=O)C(CC)(CC)C1=O`, for which the EC50 in test [1] was greater than 47.4 µM; in test [2], 9.95 µM. Further, the “Ratio ED50” value in test [3] is on record as greater than 5.
As to `CCC1=C(O)c2c(oc(-c3ccc(C)c(Cl)c3)cc2=O)C(CC)(CC)C1=O`, the values for the EC50 in test [1] and in test [2] were 39 µM and 2.15 µM, respectively. Further, the “Ratio ED50” value in test [3] is 18.
For `CCOc1cccc(-c2cc(=O)c3c(o2)C(CC)(CC)C(=O)C(CC)=C3O)c1OCC` the same measures were 44.6 µM, 31.7 µM and 1.4.
The like results for `CCC1=C(O)c2c(oc(-c3ccc(OC)c(Cl)c3)cc2=O)C(CC)(CC)C1=O` were, in that order, 24.9 µM, 1.37 µM and 18.
On to `CCC1=C(O)c2c(oc(-c3cc(OC)c(OC)c(OC)c3)cc2=O)C(CC)(CC)C1=O`, for which the EC50 worked out at 46.7 µM in test [1] and 5.6 µM in test [2]. The “Ratio ED50” value in test [3] was 8.
Turning to `CCC1=C(O)c2c(oc(-c3ccc(OC(F)(F)F)cc3)cc2=O)C(CC)(CC)C1=O`, the EC50 turned out to be 36.5 µM in test [1] and 9.95 µM in test [2]. Also, the “Ratio ED50” value in test [3] was found to be 4.
As for `CCC1=C(O)c2c(oc(-c3cccc(F)c3)cc2=O)C(CC)(CC)C1=O`, the results for the EC50 in test [1] and in test [2] were greater than 56.2 µM and 3.09 µM, respectively. Further, the “Ratio ED50” value in test [3] is listed as greater than 18.
The like results for `CCC1=C(O)c2c(oc(-c3ccc(C(C)(C)C)cc3)cc2=O)C(CC)(CC)C1=O` were, in that order, 29.3 µM, 17.4 µM and 2.
The like results for `CCC1=C(O)c2c(oc(-c3ccc(Br)cc3)cc2=O)C(CC)(CC)C1=O` were, in that order, greater than 48.1 µM, 15.7 µM and 3.
The like results for `CCC1=C(O)c2c(oc(-c3cc(C)c(OC)cc3C)cc2=O)C(CC)(CC)C1=O` were, in that order, 36.6 µM, 7.58 µM and 5.
`CCC1=C(O)c2c(oc(-c3cc(C)ccc3F)cc2=O)C(CC)(CC)C1=O`: the EC50 stood at 47.3 µM in test [1] and 3.24 µM in test [2]. For the same molecule, the “Ratio ED50” value in test [3] worked out at 15.
On to `CCC1=C(O)c2c(oc(-c3ccccc3C(F)(F)F)cc2=O)C(CC)(CC)C1=O`, for which the results for the EC50 in test [1] and in test [2] were 45.6 µM and 43.1 µM, respectively. Moreover, the “Ratio ED50” value in test [3] came to 1.
For the molecule `CCC1=C(O)c2c(oc(-c3ccc(CBr)cc3)cc2=O)C(CC)(CC)C1=O`, the EC50 in test [1] was greater than 46.5 µM; in test [2], 27.9 µM. In test [3], the “Ratio ED50” value is given as greater than 2.
For the molecule `CCC1=C(O)c2c(oc(-c3cc(OC)ccc3OC)cc2=O)C(CC)(CC)C1=O`, the EC50 came to 8.8 µM in test [1] and 2.51 µM in test [2]. Moreover, the “Ratio ED50” value in test [3] is recorded as 4.
On to `CCC1=C(O)c2c(oc(-c3ccccc3C)cc2=O)C(CC)(CC)C1=O` [6,8,8-TRIETHYL-2-METHYL DESMOSDUMOTIN B], for which the figures for the EC50 in test [1] and in test [2] were 40.9 µM and 2.41 µM, respectively. Moreover, in test [3], the “Ratio ED50” value came out at 17.
The like results for `CCC1=C(O)c2c(oc(-c3ccc(COC)cc3)cc2=O)C(CC)(CC)C1=O` were, in that order, greater than 52.4 µM, 3.4 µM and 15.
For `CCC1=C(O)c2c(oc(-c3cccc(C)c3C)cc2=O)C(CC)(CC)C1=O`, the EC50 in test [1] came to 3.1 µM; in test [2] it was 0.85 µM. In test [3], the “Ratio ED50” value came out at 4.
Turning to `CCC1=C(O)c2c(oc(-c3ccc(C)cc3C)cc2=O)C(CC)(CC)C1=O`, the EC50 in test [1] came to 41.2 µM; in test [2] it was 8.52 µM. The “Ratio ED50” value in test [3] was found to be 5.
For the molecule `CCC1=C(O)c2c(oc(-c3ccc(C)c(C)c3)cc2=O)C(CC)(CC)C1=O`, the EC50 in test [1] was 35.5 µM; in test [2], 0.71 µM. Besides, in test [3], the “Ratio ED50” value worked out at 50.
Take `CCC1=C(O)c2c(oc(-c3cc(C)c(C)cc3C)cc2=O)C(CC)(CC)C1=O`: the values for the EC50 in test [1] and in test [2] were 8.2 µM and 4.37 µM, respectively. Besides, the “Ratio ED50” value in test [3] came to 2.
Take `CCC1=C(O)c2c(oc(-c3cccc(OC)c3OC)cc2=O)C(CC)(CC)C1=O`: the EC50 in test [1] worked out at 35.2 µM; in test [2], 4.02 µM. The “Ratio ED50” value in test [3] was 9.
On to `CCC1=C(O)c2c(oc(-c3cc(Cl)c(OC)c(OC)c3)cc2=O)C(CC)(CC)C1=O`, for which the values for the EC50 in test [1] and in test [2] were 21.8 µM and 8.4 µM, respectively. In addition, the “Ratio ED50” value in test [3] is reported as 3.
Turning to `CCC1=C(O)c2c(oc(-c3ccccc3F)cc2=O)C(CC)(CC)C1=O`, the EC50 in test [1] was greater than 56.2 µM; in test [2], 3.93 µM. In addition, the “Ratio ED50” value in test [3] was greater than 14.
The like results for `CCC1=C(O)c2c(oc(-c3ccc(OC)cc3C)cc2=O)C(CC)(CC)C1=O` were, in that order, 20.9 µM, 2.62 µM and 8.
For the molecule `CCC1=C(O)c2c(oc(-c3ccc(F)c(C)c3)cc2=O)C(CC)(CC)C1=O`, the EC50 was 40.5 µM in test [1] and 1.62 µM in test [2]. For the same molecule, in test [3], the “Ratio ED50” value turned out to be 24.
On to `CCC1=C(O)c2c(oc(-c3ccc(C(C)C)cc3)cc2=O)C(CC)(CC)C1=O`, for which the EC50 in test [1] was 8.13 µM; in test [2], 1.08 µM.
As for `CCCOc1ccc(-c2cc(=O)c3c(o2)C(CC)(CC)C(=O)C(CC)=C3O)cc1`, the EC50 in test [1] is greater than 50.5 µM; in test [2], 29.2 µM. Moreover, the “Ratio ED50” value in test [3] was greater than 2.
For `CCOc1ccc(-c2cc(=O)c3c(o2)C(CC)(CC)C(=O)C(CC)=C3O)cc1` the same measures were greater than 52.4 µM, 7.54 µM and greater than 7.
Turning to `CCC1=C(O)c2c(oc(-c3ccc(O)c(C)c3C)cc2=O)C(CC)(CC)C1=O`, the EC50 stood at 6.5 µM in test [1] and 2.75 µM in test [2]. In addition, the “Ratio ED50” value in test [3] was determined as 2.
In the case of `CCC1=C(O)c2c(oc(-c3ccc(O)cc3)cc2=O)C(CC)(CC)C1=O`, the EC50 in test [1] and in test [2] was 20.6 µM throughout. In addition, the “Ratio ED50” value in test [3] was determined as 1.
For the molecule `CCCCc1ccc(-c2cc(=O)c3c(o2)C(CC)(CC)C(=O)C(CC)=C3O)cc1`, the EC50 was determined as 111 µM in test [1] and 37 µM in test [2]. For the same molecule, the “Ratio ED50” value in test [3] was 3.

The values are drawn from ChEMBL document CHEMBL1250520, “Antitumor agents. 280. Multidrug resistance-selective desmosdumotin B analogues” (2010).
